As usually defined, the inhibition is the change of the read-out against control, counted positive when it falls. As usually defined, the IC50 is the concentration that gives 50% inhibition. The term Ki denotes a dissociation constant, usually derived from enzyme kinetics or from competition with a known ligand. A low value points to higher affinity. Usually Papp stands for the rate of passage across a membrane or cell layer, normalised by area and donor concentration. The term pKa denotes the pH at which an ionisable group is half protonated. A word on the inhibition in vivo: it is the relative decrease from the control value, in per cent. As usually defined, the logP is a log measure of how a compound divides between an organic and an aqueous phase. High values mean a more lipophilic compound, low ones a more hydrophilic compound.

One series is filed under the species Cavia porcellus. Put plainly: Displacement of [3H]-DTG from sigma 2 receptor in guinea pig brain membrane at 1 uM after 120 mins by liquid scintillation counting. Format: cell membranes. The essentials:
(§1)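 Guinea pig brain membranes (200 μg) with 10 nM [³H]-DTG in 50 mM Tris-HCl pH 8, σ1R masked by 400 nM (+)-SKF10047; 25 °C, 120 min; 10 μM haloperidol for non-specific binding. Filtered, washed 3× ice-cold 50 mM Tris-HCl pH 7.4, scintillation counted.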
A general note: Loss of bound radioactivity is the signal in a displacement assay; it reports binding, not function.

The target in series [1] is Voltage-gated inwardly rectifying potassium channel KCNH2 (Homo sapiens, UniProt Q12809).
Series [2] deals with Sigma non-opioid intracellular receptor 1 (Homo sapiens, UniProt Q99720). Put plainly: Displacement of [3H](+)-pentazocine from human sigma 1 receptor transfected in HEK293 cells after 120 mins by liquid scintillation counting. Type of series: cell-based.
The nature of series [3]: Displacement of [3H]-DTG from sigma 2 receptor in guinea pig brain membrane after 120 mins by liquid scintillation counting. Format: cell membranes, Cavia porcellus. An outline of the steps: as §1
Series [4] is described as follows: Apparent permeability across human Caco2 cells at 10 uM after 2 hrs. Type of series: ADME, cell-based. Conditions: Caco-2. Background: Passage across Caco-2 layers is used to estimate intestinal permeability.
The nature of series [5]: Dissociation constant, pKa of the compound. Format: physicochemical. An outline of the steps: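 pKa calculated in silico with ACDLABS 9.0.3.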
In series [6] the test system is Mus musculus. Kind of series: Antinociceptive activity against formalin-induced pain in CD1 mouse assessed as reduction in mean licking and biting time at 40 mg/kg, ip administered 30 mins before fomalin injection measured during second phase of 15 to 30 mins after formalin challenge. Particulars: route intraperitoneal. Type of series: functional. The essentials:
(§2)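 Male CD1 mice, 6–8 weeks; 20 μL of 2.5% formalin (0.92% formaldehyde) injected i.pl. into right hind paw midplantar surface. Vehicle 0.5% HPMC or compound given i.p. or p.o. (10 mL/kg) 30 min before formalin; n = 7–8/group. Licking/biting time scored 15–30 min post-injection (phase II), blind; % antinociception derived relative to vehicle group.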

Series [7] has as its system Mus musculus. Kind of series: Antinociceptive activity against formalin-induced pain in CD1 mouse assessed as reduction in mean licking and biting time at 80 mg/kg, po administered 30 mins before fomalin injection measured during second phase of 15 to 30 mins after formalin challenge. Type of series: functional. The essentials: as §2
The nature of series [8]: Thermodynamic solubility of the compound in phosphate buffer at pH 7.4. Type of series: physicochemical. Particulars: read-out: Therm_solubility. An outline of the steps:
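Thermodynamic solubility measured from solid compound in phosphate buffer, pH 7.4, quantified by HPLC.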

The test system of series [9] is Mus musculus. Kind of series: Antinociceptive activity in CD1 mouse assessed as reduction in capsaicin-induced mechanical hypersensitivity measured as latency time to paw withdrawal response to upward pressure at 80 mg/kg, po administered 30 mins prior to capsaicin-challenge measured after 45 mins of treatment by von Frey filament test. Format: functional. An outline of the steps:
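Female CD1 mice habituated 2 h on mesh platform; vehicle 0.5% HPMC or compound p.o. (10 mL/kg) 30 min before i.pl. capsaicin (1 μg in 20 μL 1% DMSO). 15 min after capsaicin, dynamic plantar aesthesiometer filament (0.5 g) applied ≥5 mm from site, 3 trials averaged, 50 s cut-off; n = 8–26. % reduction of hypersensitivity = (LTD−LTV)/(CT−LTV)×100.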

Series [10] concerns Mus musculus. Put plainly: Antinociceptive activity in CD1 mouse sciatic nerve injury-induced neuropathic pain model assessed as reduction in mechanical hypersensitivity measured as hind paw withdrawal response at 80 mg/kg, po treated 30 mins before test by von Frey filament test. Format: functional. The essentials:
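Male CD1 mice with partial sciatic nerve ligation; habituation 4 days, 2 baseline days, allodynia checked days 5 and 8 (vehicle on day 8). Compound given p.o. (10 mL/kg) on day 15, 30 min before von Frey testing; n = 7–8/group, two independent experiments. Effect referenced to day-8 vehicle threshold and pre-surgery baseline.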

Series [11] can be described thus: Lipophilicity, log P of the compound. Type of series: physicochemical. Particulars: octanol/water. An outline of the steps:
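clogP calculated with ChemDraw Ultra 10.0.3.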

A short description of series [12]: Intrinsic clearance in human liver microsomes assessed as per mg of protein at 10 uM. Particulars: read-out: CLH. Type of series: ADME.

The structures appear in SMILES notation. ≈ marks a conversion by molar mass, not a printed value. A value given as a limit tells only on which side of the number the result lay.

Sigma non-opioid intracellular receptor 1, sequence (Q99720 whole entry): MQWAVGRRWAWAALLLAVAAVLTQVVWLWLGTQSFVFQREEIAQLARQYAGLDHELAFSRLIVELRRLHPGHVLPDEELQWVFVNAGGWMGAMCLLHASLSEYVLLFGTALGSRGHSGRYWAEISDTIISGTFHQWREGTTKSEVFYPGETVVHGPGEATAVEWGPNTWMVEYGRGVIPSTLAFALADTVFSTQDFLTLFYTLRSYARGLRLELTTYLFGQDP
Voltage-gated inwardly rectifying potassium channel KCNH2, sequence (Q12809 whole entry): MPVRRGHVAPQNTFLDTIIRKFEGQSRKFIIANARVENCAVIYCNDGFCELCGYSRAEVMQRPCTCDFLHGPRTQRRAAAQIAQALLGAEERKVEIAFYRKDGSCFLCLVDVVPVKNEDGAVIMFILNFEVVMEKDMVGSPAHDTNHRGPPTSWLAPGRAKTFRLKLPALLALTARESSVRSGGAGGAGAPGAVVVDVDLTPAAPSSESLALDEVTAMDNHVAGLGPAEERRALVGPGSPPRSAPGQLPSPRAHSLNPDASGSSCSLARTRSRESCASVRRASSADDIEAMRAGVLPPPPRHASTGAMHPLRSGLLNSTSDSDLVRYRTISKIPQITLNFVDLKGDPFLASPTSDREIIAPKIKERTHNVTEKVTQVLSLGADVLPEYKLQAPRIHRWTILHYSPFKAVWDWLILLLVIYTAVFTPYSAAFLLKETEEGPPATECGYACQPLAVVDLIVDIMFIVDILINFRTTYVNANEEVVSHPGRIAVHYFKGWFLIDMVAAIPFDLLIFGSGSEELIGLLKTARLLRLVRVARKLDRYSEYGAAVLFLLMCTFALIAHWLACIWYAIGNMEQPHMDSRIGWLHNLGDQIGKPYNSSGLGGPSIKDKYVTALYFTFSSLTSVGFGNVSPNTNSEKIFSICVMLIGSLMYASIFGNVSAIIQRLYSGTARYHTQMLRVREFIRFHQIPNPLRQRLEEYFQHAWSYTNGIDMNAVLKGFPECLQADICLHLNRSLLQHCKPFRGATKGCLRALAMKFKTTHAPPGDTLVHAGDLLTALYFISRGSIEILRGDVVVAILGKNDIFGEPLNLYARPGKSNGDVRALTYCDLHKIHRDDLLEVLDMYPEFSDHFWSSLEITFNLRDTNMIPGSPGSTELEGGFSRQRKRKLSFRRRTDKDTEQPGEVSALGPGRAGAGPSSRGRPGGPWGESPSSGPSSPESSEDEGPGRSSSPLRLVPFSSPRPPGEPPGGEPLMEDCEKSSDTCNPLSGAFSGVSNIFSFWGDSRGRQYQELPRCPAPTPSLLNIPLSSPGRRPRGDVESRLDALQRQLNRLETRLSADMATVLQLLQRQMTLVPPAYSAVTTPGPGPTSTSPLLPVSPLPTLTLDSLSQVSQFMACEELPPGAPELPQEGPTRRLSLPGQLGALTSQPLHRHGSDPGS

`Fc1ccc(-n2cc(NCCN3CCCCC3)nn2)cc1F` came in with an inhibition in the series listed under Cavia porcellus of 65%. For the same molecule, in series [1], half-maximal inhibition (IC50) required 2200 nM.

In the case of `CS(=O)(=O)N(CCN1CCOCC1)c1cn(-c2ccc(Cl)c(Cl)c2)nn1`, the Ki in series [2] is > 1000 nM.

`Fc1cccc(-n2cc(NCCN3CCCCC3)nn2)c1` gave an inhibition in the series listed under Cavia porcellus of 59%. The molecule further displayed an IC50 in series [1] of 5200 nM.

`c1ccc(Cn2cc(NCCN3CCCCC3)nn2)cc1` came in with a Ki in series [3] of 624 nM.

In the case of `c1c(NCCN2CCOCC2)nnn1C12CC3CC(CC(C3)C1)C2`, in [1], the IC50 is > 10000 nM.

Consider `Fc1ccc(-n2cc(NCCN3CCCCC3)nn2)cc1`, for which the inhibition in the series filed under Cavia porcellus is 54%.

Take `Clc1ccc(Cn2cc(NCCN3CCOCC3)nn2)cc1Cl`: the Papp at 2 h, 10 µM in [4] came to 46.2 ×10⁻⁶ cm/s. In series [5], the pKa is 6.7. The inhibition in vivo at 40 mg/kg with Mus musculus [6] came out at 94%. In addition, the inhibition in vivo at 80 mg/kg with Mus musculus [7] is 67%; in the series on Mus musculus [9], 94%; in the series on Mus musculus [10], 140%. For the same molecule, in series [8], the solubility thermodynamic was > 4000 µg/mL. This molecule showed a logP in [11] of 2.4. For the same molecule, the Ki in [3] was > 10000 nM. Moreover, in series [12], the microsomal CLint at 10 µM was found to be 2.9 µL/min/mg.

As to `Fc1ccc(-n2cc(NCCN3CCCCC3)nn2)c(F)c1`, the inhibition in the series filed under Cavia porcellus worked out at 53%.

In series [2], `Fc1ccc(Cn2cc(NCCN3CCOCC3)nn2)cc1F` showed a Ki of 878 nM.

For `CCN(CC)CCNc1cn(Cc2ccccc2)nn1`, the Ki in series [2] is 701 nM.

The molecule `CC(=O)N(CCN1CCOCC1)c1cn(Cc2ccc(Cl)c(Cl)c2)nn1` showed a Ki in series [2] of 459 nM.

For `Fc1ccc(Cn2cc(NCCN3CCCCC3)nn2)cc1F`, the Ki in series [3] is 946 nM.

For the molecule `Clc1ccc(Cn2cc(NCCCN3CCOCC3)nn2)cc1Cl`, the affinity in [2], expressed as Ki, was 508 nM. This lies in the sub-micromolar range.

Turning to `c1ccc(Cn2cc(NCCN3CCOCC3)nn2)cc1`, the Ki in [2] is > 1000 nM.

In series [3], `Clc1ccc(Cn2cc(NCCN3CCCCC3)nn2)cc1Cl` had a Ki of 69 nM. That is a double-digit nanomolar value.

With `CCN(CCN1CCOCC1)c1cn(C23CC4CC(CC(C4)C2)C3)nn1`, the affinity in [3] corresponds to a Ki of 72 nM. This Ki and that of the molecule before are within 1.5-fold of each other.

For the molecule `Clc1ccc(-n2cc(NCCN3CCCCC3)nn2)c(Cl)c1`, the inhibition in the series filed under Cavia porcellus was 62%.

In the case of `C[C@@H]1CCC[C@H](C)N1CCNc1cn(Cc2ccc(F)cc2)nn1`, the inhibition in the series listed under Cavia porcellus stood at 72%.

As for `Fc1ccc(-n2cc(NCCN3CCOCC3)nn2)cc1F`, the inhibition constant Ki in series [2] is > 1000 nM.

`Fc1cccc(-n2cc(NCCN3CCCCCC3)nn2)c1` came in with an inhibition in the series filed under Cavia porcellus of 86%.

On to `Clc1ccc(-n2ccc(NCCN3CCCCC3)n2)cc1Cl`, for which the Ki in series [2] was 10 nM; in series [3], 91 nM.

For the molecule `Clc1ccc(-n2ccc(NCCN3CCOCC3)n2)cc1Cl`, in series [3], the affinity, expressed as Ki, was 562 nM.

Molecule `CC(=O)N1CCN(CCNc2cn(Cc3ccc(Cl)c(Cl)c3)nn2)CC1` registered a Ki in series [2] of 818 nM.

Molecule `Fc1cccc(-n2cc(NCCN3CCN(C4CCCCC4)CC3)nn2)c1` yielded an inhibition in the series filed under Cavia porcellus of 74%.

In the case of `Fc1ccc(Cn2cc(NCCN3CCC(F)(F)CC3)nn2)cc1F`, the IC50 in [1] is > 10000 nM. In addition, the Ki in [3] was > 10000 nM.

Regarding `Fc1ccc(Cn2cc(NCCN3CCCCC3)nn2)cc1`, the inhibition in the series listed under Cavia porcellus was 66%.

In turn, `Clc1ccc(Cn2cc(NCCN3CCCCCC3)nn2)cc1Cl` displayed an inhibition in the series filed under Cavia porcellus of 87%.

In turn, `Fc1cccc(-n2cc(NCCN3CCCOCC3)nn2)c1` had an inhibition in the series listed under Cavia porcellus of 47%.

For the molecule `CCCN(CCN1CCOCC1)c1cn(-c2ccc(Cl)c(Cl)c2)nn1`, in series [2], the affinity, expressed as Ki, was 451 nM.

On to `Fc1ccc(Cn2cc(NCCN3CCC(F)(F)CC3)nn2)cc1`, for which the Ki in [3] is > 10000 nM.

With `Clc1ccc(Cn2cc(NCCN3CCCOCC3)nn2)cc1Cl`, in the series listed under Cavia porcellus, the inhibition was found to be 66%.

In turn, `CN1CCN(CCNc2cn(Cc3ccccc3)nn2)CC1` came in with an inhibition constant Ki in series [2] of 9620 nM.

In series [1], `Clc1ccc(-n2cc(NCCN3CCCCC3)nn2)cc1Cl` gave an IC50 of 1700 nM. In series [3], the affinity, expressed as Ki, was 323 nM.

Regarding `Clc1ccc(-n2cc(NCCN3CCOCC3)nn2)cc1Cl`, the Papp at 2 h, 10 µM in series [4] is 51 ×10⁻⁶ cm/s. The molecule further had a pKa in [5] of 6.6. Also, the inhibition in vivo at 40 mg/kg in the series with Mus musculus [6] stood at 95%. Further, the inhibition in vivo at 80 mg/kg was found to be 62% in the series with Mus musculus [7], 68% with Mus musculus [9] and 56% with Mus musculus [10]. For the same molecule, in [8], the solubility thermodynamic was determined as 170 µg/mL (≈ 497 µM). The same molecule returned a log partition coefficient (logP) in [11] of 2.9. In addition, in series [1], the IC50 is > 10000 nM. In series [3], the Ki was > 10000 nM. In addition, the microsomal CLint at 10 µM in [12] was found to be 0.8 µL/min/mg.

In the series listed under Cavia porcellus, `Fc1ccc(-n2cc(NCCN3CCC(F)(F)CC3)nn2)cc1F` had an inhibition of 29%. The IC50 in series [1] is > 10000 nM.

On to `c1ccc(Cn2cc(NCCN3CCCCCC3)nn2)cc1`, for which, in the series filed under Cavia porcellus, the inhibition came out at 75%.

`Clc1ccc(-n2cc(NCCN3CCCCC3)nn2)cc1` came in with an inhibition in the series listed under Cavia porcellus of 65%. This molecule gave an IC50 in [1] of 3100 nM.

`c1c(NCCN2CCOCC2)nnn1C1CCCCC1`: the Ki in [2] was > 1000 nM.

On to `Fc1cccc(-n2cc(NCCN3CCOCC3)nn2)c1`, for which the Ki in [2] is 781 nM.

Molecule `Fc1ccc(Cn2cc(NCCN3CCOCC3)nn2)cc1` displayed an inhibitory constant (Ki) in [2] of 662 nM. This Ki and that of the molecule before are within 1.5-fold of each other.

Turning to `Cc1cc(OCCN2CCOCC2)nn1-c1ccc2ccccc2c1`, the inhibition in vivo at 40 mg/kg in the series on Mus musculus [6] was 50%. The results for the inhibition in vivo at 80 mg/kg with Mus musculus [7], in the series on Mus musculus [9] and in the series with Mus musculus [10] were 66%, 48% and 62%, respectively. The Ki in series [3] is > 1000 nM. The microsomal CLint at 10 µM in series [12] worked out at 3 µL/min/mg.

`CCN(CCN1CCOCC1)c1cn(-c2ccc(Cl)c(Cl)c2)nn1` showed a Ki in series [3] of 55 nM. In other words, the double-digit nanomolar range.

Consider `CC(=O)N(CCN1CCOCC1)c1cn(-c2ccc(Cl)c(Cl)c2)nn1`, for which, in [2], the Ki was determined as 388 nM.

Turning to `Fc1cccc(Cn2cc(NCCN3CCCCC3)nn2)c1`, the inhibition in the series filed under Cavia porcellus was 43%. The IC50 in series [1] was > 10000 nM.

Source of the values: ChEMBL document CHEMBL3414517, “Synthesis and structure-activity relationship study of a new series of selective σ(1) receptor ligands for the treatment of pain: 4-aminotriazoles” (J Med Chem, 2015).
